Assay outcomes deposited in PubChem by several laboratories.
An excerpt weighted towards active compounds, which were near 6.8% of everything screened.
AI-2 QS mod: Vibrio harveyi AI-2 quorum sensing modulation | AID 2094 | activity change, % at 7.5 µM | 0.4% of 300,000 active | Vibrio harveyi JMH597 AI-2 luminescence/OD600 ratio, 9 h; stronger effect = lower value; strain lacks LuxN and CqsS sensors; 0 = neutral-control median; in the data active means activity change below about -75%, passing the limit was not always enough;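 further: luminescence divided by OD600 gain over 9 h not by final OD600 alone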
HSF1 inh: HSF1 inhibition | activity change, negative = inhibition, % at 7.5 µM (by protocol) | NIH3T3-HGL HSE-luciferase, MG132-induced, luminescence 8 h; stronger effect = lower value | 0.77% of 300,000 active;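 active means more than half of replicate wells show activity change below -50%, luminescence cut by over half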;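 further: luciferase reports HSF-1 transcriptional activity via heat shock element; 0% = median of DMSO wells and -100% = zero luminescence signal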
HSF-1 act: increases HSF-1 driven luciferase reporter signal; NIH3T3-HGL HSF-1 luciferase reporter, MG132, 8 h; 100% = twice DMSO control signal; activation, % at 9 µM; 1.7% of 300,000 active; AID 504408;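 active means mean replicate activation of at least 50% with a set share of replicates each reaching 50%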;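 further: 0% = median of the neutral control wells and 100% = twice that signal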
PHOSPHO1 block: PHOSPHO1 (human) inhibition; inhibition, % at 13.3 µM; recombinant PHOSPHO1, absorbance phosphatase assay; Q8TCT1; 1.1% of 290,000 active; in the data active means inhibition above about 60%
Target sequence (Q8TCT1 whole entry, looked up): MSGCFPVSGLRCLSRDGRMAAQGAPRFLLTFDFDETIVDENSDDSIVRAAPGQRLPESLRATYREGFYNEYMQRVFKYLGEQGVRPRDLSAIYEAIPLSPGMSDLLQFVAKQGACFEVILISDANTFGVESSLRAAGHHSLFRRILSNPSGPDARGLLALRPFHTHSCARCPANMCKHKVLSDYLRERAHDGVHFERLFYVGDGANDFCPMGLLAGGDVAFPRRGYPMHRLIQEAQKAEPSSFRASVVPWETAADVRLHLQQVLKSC
ALR H2O2 inh: human ALR oxidase inhibition via reduced H2O2 | P55789 | purified ALR, DTT oxidation, H2O2 HRP-luminol luminescence | inhibition, % (test concentration not listed) | 3.8% of 290,000 active;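 active means mean replicate inhibition above about 79%, with every replicate also reaching it, limit read from the data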
Target sequence (P55789 whole entry, looked up): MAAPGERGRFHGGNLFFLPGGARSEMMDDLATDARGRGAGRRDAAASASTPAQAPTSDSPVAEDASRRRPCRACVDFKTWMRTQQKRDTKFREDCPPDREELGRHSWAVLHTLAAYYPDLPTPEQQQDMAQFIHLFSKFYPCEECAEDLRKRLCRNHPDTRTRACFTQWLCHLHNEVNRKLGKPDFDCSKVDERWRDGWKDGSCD
core dimer inh: blocks dimerization of HCV core protein. inhibition, % at 5 µM. AID 1899. TR-FRET GST/Flag-core106 dimerization, 1536-well. 0.33% of 300,000 active;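 active means inhibition above the mean of all tested compounds plus 3 SD, set per screening campaign, cut at about 45% in these data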
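System: GST/Flag-tagged HCV core106 proteins. Incubation: compound-protein-antibody incubation 4 h at 22.5 °C. Technique: HTRF with 340 nm excitation, 617/671 nm emission. Medium: KF-containing HEPES buffer, pH 7.45, DTT, CHAPS, BSA. Read-out: inhibition (%) from 671 over 617 nm ratio. Also added: Eu(K)-anti-GST 90 ng/mL plus XL665-anti-Flag 1 µg/mL.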
* hit, by the source's call; nt = no result shown.

SMILES	AI-2 QS mod	HSF1 inh	HSF-1 act	PHOSPHO1 block	ALR H2O2 inh	core dimer inh
CCC(C)[C@H](NC(=O)[C@@H]1CSC2c3ccccc3C(=O)N21)C(=O)NC1CCCC1 (stereo not given in full)	5	2	-2	49	1	8
CC(NC(=O)/C=C/c1cnc2ccccc2n1)C12CC3CC(CC(C3)C1)C2 (stereo not given)	20	-3	-8	-1	-4	17
CCOC(=O)CC1NCCc2c1[nH]c1ccc(OC)cc21 (stereo not given)	17	16	58*	24	7	-11
COc1cc(/C=C2\C(=N)N3N=CSC3=NC2=O)ccc1OS(=O)(=O)c1ccccc1	19	nt	nt	26	98*	nt
CC(=O)Oc1ccc2c(=O)c(-c3nc4ccccc4s3)coc2c1	16	-3	10	16	nt	3
O=C(N/N=C/c1ccc(O)cc1)c1cc(C2CC2)[nH]n1	15	-9	-12	18	99*	4
C[C@@H]1C[C@H]2[C@@H]3C[C@H](F)C4=CC(=O)C=C[C@]4(C)[C@@]3(F)[C@@H](O)C[C@]2(C)[C@@]1(O)C(=O)COC(=O)C(C)(C)C	14	-48	-55	6	nt	7
CC(OC(=O)c1ccc(S(=O)(=O)N(C)c2ccccc2)cc1)C(=O)NCCC1=CCCCC1 (stereo not given)	7	4	21	-2	nt	4
COC(=O)NNC(=O)c1ccc(C)c(Br)c1	-2	-9	-12	-29	6	0
CC(C)CN(C(=O)CCNC(=O)c1ccccc1Cl)C1CCS(=O)(=O)C1 (stereo not given)	nt	nt	nt	nt	-5	nt
Oc1ccc(/C=N/NC(=S)NC2CC3CCC2C3)cc1 (stereo not given)	22	34	27	25	99*	5
COc1ccc(CCNc2oc(-c3ccccc3OC)nc2C#N)cc1	-14	55	95*	18	74	7
COc1ccccc1NC(=O)N(Cc1ccco1)Cc1cc2ccc(C)c(C)c2[nH]c1=O	43	79	108*	-2	-7	16
CCOC(=O)c1c(S(=O)(=O)NCC(=O)NCc2ccc(C)cc2)c(C)n(C)c1C	10	-14	13	24	-3	-1
O=c1c2sc(-c3ccccc3)cc2nc2n1CCCCC2	15	32	55*	-10	15	5
Cc1ccc(NC(=O)c2cc([N+](=O)[O-])ccc2NCc2cccnc2)cc1	-7	5	9	3	8	-3
CCOC(=O)CSc1nc2sc3c(c2c(=O)[nH]1)CC(C)(CC)OC3 (stereo not given)	9	-1	-5	81*	-7	-3
CN1C(=O)C(=O)/C(=C(/O)c2ccc(Br)cc2)C1c1ccccc1F (stereo not given)	0	-3	8	14	-16	-2
Cc1snnc1C(=O)NC(=S)Nc1ccccc1	0	-10	11	12	92*	3
CCc1noc(C)c1C(=O)N(C)CC(=O)Nc1ccc(Br)cc1C	21	-7	5	nt	14	-2
Cc1ccc(NC(=O)N2CCC(c3ccccc3)C2)cc1C (stereo not given)	8	38	62*	5	-1	2
Nc1c(N2CCN(c3ccccc3)CC2)c2ccccc2oc1=O	nt	-19	-17	-2	98*	2
CS(=O)(=O)c1ccc2nc(NC(=O)Nc3cccc(Cl)c3)sc2c1	0	46	99*	44	-7	2
CC(C)(C)C(=O)Oc1cc(N)n(S(=O)(=O)c2ccc(F)cc2)n1	37	-7	-1	-19	12	3
COc1ccc(C2c3c(ncn(CCCO)c3=N)Oc3ccc4ccccc4c32)cc1 (stereo not given)	12	16	58*	27	-11	-2
SMILES	AI-2 QS mod	HSF1 inh	HSF-1 act	PHOSPHO1 block	ALR H2O2 inh	core dimer inh
COCCn1c(C)cc(C(=O)CSc2nnc(C)s2)c1C	23	-56*	-62	-3	10	2
Cc1cccc(CSc2nc3c(c(-c4cccs4)c2C#N)CN(C)CC3)c1	14	47	77*	5	72	12
Cc1cc(O)c(-c2cc(C(=O)Nc3cccnc3)[nH]n2)cc1C	-1	33	64*	37	-1	1
CN1CCCNc2nc3ccccc3nc21	-7	4	-6	10	80*	0
CCOC(=O)/C=C/C(=O)N1CCN(C(=O)/C=C/C(=O)OCC)CC1	14	2	3	27	nt	0
CCN(Cc1ccncc1)Cc1nc(CC2CC2)no1	19	-3	-5	20	-3	-1
CC(=O)NCCc1nc2ccccc2n1CCc1ccccc1	12	-8	-17	41	nt	nt
CCOC(=O)C(Cc1ccccc1)c1ccnc2nc(N)nn12 (stereo not given)	25	-3	-10	25	1	-5
CCn1c(/C=C/c2ccc(O)c(O)c2)nc2ccccc2c1=O	15	7	25	19	100*	nt
C=CCn1c(SCC(=O)OCc2ccccc2)nc2c1c(=O)n(C)c(=O)n2C	8	-2	-20	15	-7	-5
COc1ccc(-c2cc(-c3ccccc3)c(C#N)c(SCC(=O)Nc3ncc(C)s3)n2)cc1	20	-3	6	0	-9	56*
CC1CCCN(C(=O)CSCC(=O)Nc2nc(-c3cccs3)cs2)C1 (stereo not given)	20	9	-2	7	6	15
CCCc1ccc(OCC(=O)Nc2cc(S(=O)(=O)CC)ccc2O)cc1	43	14	45	20	1	-3
Cc1cccc2c1c1ccc3c(c1n2C)C(=O)C=CC3=O	nt	nt	nt	3	nt	nt
CCOC(=O)N1CCN(C(=O)c2ccc3c(=O)n(-c4ccc(OC)cc4)c(=S)[nH]c3c2)CC1	7	6	52*	-8	1	-3
COc1ccc(N(CC(=O)NC2CC3CCC2C3)S(=O)(=O)c2ccc(C)cc2)cc1OC (stereo not given)	0	2	-4	18	0	-6
C=CCN1CC2(c3ccccc3)CN(CC=C)CC(c3ccccc3)(C1)C2=O	24	-5	7	23	0	-1
Cc1ccc(N(CC(=O)NC(C)(C)C)C(=O)CS(=O)CC(=O)Nc2ccc3c(c2)OCO3)cc1 (stereo not given)	37	-1	-5	41	6	0
CC(=O)Nc1ccc(S(=O)(=O)N(C)CC(=O)OCC(=O)Nc2cc(C)on2)cc1	nt	nt	nt	nt	-3	nt
Cc1nn(-c2ccccc2)c(Cl)c1C1C(C#N)=C(N)OC2=C1C(=O)CC(C)(C)C2 (stereo not given)	34	-1	13	10	1	-4
CC(=O)c1ccc(Oc2ccc(C(=O)c3ccc(C)c(C)c3)cc2[N+](=O)[O-])cc1	15	10	25	-5	-1	1
Cc1ccc(O)c(-c2cc(-c3ccccc3F)[nH]n2)c1	2	135	157*	6	61	-3
